# Data published in ChEMBL document CHEMBL3351537, “Design, synthesis and biological evaluation of 4-fluoropyrrolidine-2-carbonitrile and octahydrocyclopenta[b]pyrrole-2-carbonitrile derivatives as dipeptidyl peptidase IV inhibitors” (Eur J Med Chem, 2014).
# Active and inactive are the calls of the source. The rule behind the calls is not given here.
# Key:
# Mus musculus [1] = assay: Reduction in glucose excursion in ICR mouse compound administered as single dose measured at 15 mins post dose by oral glucose tolerance test; assay type: functional, organism-based
# Summary of the method: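 Fasted ICR mice (16 h) given a single oral dose, 5 or 15 mg/kg in 0.5% methylcellulose (10 mL/kg). Oral glucose challenge 2.5 g/kg given 30 min later. Blood glucose read at 0, 15, 30, 60, 90 and 120 min for AUC. Vehicle control included; mean ± SE, Student's t-test.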
# [2] = Mean residence time in Sprague-Dawley rat at 20 mg/kg, iv; assay type: ADME, organism-based; design: dose 20 mg/kg, route intravenous; details: in vivo
# Summary of the method: (§1)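 SD rats dosed orally or intravenously. Blood sampled after dosing and spun to plasma. Plasma deproteinized with methanol containing internal standard, centrifuged, supernatant diluted in methanol and centrifuged again. Compound levels measured by LC/MS/MS. PK parameters were derived from these plasma concentrations.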
# Rattus norvegicus [3] = assay: Apparent clearance in Sprague-Dawley rat at 20 mg/kg, iv; assay type: ADME, organism-based; design: dose 20 mg/kg, route intravenous; details: in vivo; summary of the method: as §1
# [4] = Cmax in Sprague-Dawley rat at 50 mg/kg, po; assay type: ADME, organism-based; design: dose 50 mg/kg, route oral; details: in vivo; summary of the method: as §1
# [5] = Mean residence time in Sprague-Dawley rat at 50 mg/kg, po; assay type: ADME, organism-based; design: dose 50 mg/kg, route oral; details: in vivo; summary of the method: as §1
# Cytochrome P450 3A4 = Cytochrome P450 3A4 (Homo sapiens, UniProt P08684); assay: Inhibition of CYP3A4 (unknown origin); assay type: ADME
# Cytochrome P450 3A4, sequence (P08684 whole entry): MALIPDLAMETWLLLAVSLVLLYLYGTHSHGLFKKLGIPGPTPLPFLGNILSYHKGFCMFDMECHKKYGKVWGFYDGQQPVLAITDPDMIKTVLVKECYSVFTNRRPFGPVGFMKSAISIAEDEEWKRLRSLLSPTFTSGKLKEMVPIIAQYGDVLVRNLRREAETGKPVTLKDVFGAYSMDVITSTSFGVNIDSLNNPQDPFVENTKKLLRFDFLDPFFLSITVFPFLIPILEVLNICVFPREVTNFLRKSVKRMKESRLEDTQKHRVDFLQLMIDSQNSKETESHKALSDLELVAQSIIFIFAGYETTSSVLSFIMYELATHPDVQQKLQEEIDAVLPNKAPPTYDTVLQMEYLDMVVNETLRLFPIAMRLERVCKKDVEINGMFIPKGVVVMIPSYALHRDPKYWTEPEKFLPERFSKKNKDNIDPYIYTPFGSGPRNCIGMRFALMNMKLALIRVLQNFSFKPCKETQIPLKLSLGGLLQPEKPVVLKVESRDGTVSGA
# Rattus norvegicus [6] = assay: AUC (0 to infinity) in Sprague-Dawley rat at 20 mg/kg, iv; assay type: ADME, organism-based, Plasma; design: dose 20 mg/kg, route intravenous, time infinity; details: in vivo; summary of the method: as §1
# [7] = molecular target: T1, Voltage-gated inwardly rectifying potassium channel KCNH2 (Homo sapiens, UniProt Q12809); assay: Inhibition of human ERG expressed in CHO cells after 20 mins by thallium assay; assay type: cell-based
# T1 sequence (Q12809 whole entry): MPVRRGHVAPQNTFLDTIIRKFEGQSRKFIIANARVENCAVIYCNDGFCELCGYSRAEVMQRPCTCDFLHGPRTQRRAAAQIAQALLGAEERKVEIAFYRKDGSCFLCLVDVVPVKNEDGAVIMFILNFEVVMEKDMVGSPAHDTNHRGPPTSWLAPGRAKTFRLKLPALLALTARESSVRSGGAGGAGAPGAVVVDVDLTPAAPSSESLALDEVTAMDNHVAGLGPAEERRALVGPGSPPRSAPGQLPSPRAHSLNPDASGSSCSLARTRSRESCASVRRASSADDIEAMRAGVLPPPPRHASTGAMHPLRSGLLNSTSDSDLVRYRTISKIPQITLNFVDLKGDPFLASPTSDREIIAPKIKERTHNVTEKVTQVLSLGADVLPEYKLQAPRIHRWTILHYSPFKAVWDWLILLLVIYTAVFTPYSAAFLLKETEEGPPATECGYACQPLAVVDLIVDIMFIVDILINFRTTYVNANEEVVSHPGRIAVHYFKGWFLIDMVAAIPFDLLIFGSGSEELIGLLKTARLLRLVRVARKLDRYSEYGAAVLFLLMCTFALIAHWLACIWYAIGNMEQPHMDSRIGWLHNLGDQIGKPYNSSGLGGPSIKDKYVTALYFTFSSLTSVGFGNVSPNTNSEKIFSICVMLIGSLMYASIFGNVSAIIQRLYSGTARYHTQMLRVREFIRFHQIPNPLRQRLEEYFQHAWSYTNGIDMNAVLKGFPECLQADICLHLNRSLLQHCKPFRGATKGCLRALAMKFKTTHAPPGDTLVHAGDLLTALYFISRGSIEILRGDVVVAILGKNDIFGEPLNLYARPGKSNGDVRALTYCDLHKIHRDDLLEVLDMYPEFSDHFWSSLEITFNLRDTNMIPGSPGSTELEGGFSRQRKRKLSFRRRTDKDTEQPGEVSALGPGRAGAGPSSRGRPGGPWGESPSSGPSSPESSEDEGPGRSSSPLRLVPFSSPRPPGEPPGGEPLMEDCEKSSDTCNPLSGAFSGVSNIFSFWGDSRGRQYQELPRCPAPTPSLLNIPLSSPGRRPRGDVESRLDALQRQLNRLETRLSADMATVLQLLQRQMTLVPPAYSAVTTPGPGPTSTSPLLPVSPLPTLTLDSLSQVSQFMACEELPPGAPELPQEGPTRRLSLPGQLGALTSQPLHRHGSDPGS
# Summary of the method: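 CHO-hERG-ZG cells grown with 100 μg/mL G418 and 100 μg/mL hygromycin B, then seeded and incubated 16–18 h at 37 °C. Cells held in loading buffer 90 min in the dark at RT, switched to assay buffer, and exposed to compound 20 min in the dark at RT. FluxOR thallium flux read on FDSS: baseline to 10 s, stimulus buffer added at 10 s, recording to 180 s.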
# [8] = AUC (0 to t) in Sprague-Dawley rat at 20 mg/kg, iv; assay type: ADME, organism-based; design: dose 20 mg/kg, route intravenous; details: plasma; summary of the method: as §1
# [9] = Cmax in Sprague-Dawley rat at 20 mg/kg, iv; assay type: ADME, organism-based; design: dose 20 mg/kg, route intravenous; details: in vivo; summary of the method: as §1
# [10] = molecular target: T1, Voltage-gated inwardly rectifying potassium channel KCNH2; assay: Inhibition of human ERG expressed in CHO cells after 20 mins by patch clamp assay; assay type: cell-based
# [11] = AUC (0 to t) in Sprague-Dawley rat at 50 mg/kg, po; assay type: ADME, organism-based; design: dose 50 mg/kg, route oral; details: plasma; summary of the method: as §1
# [12] = Tmax in Sprague-Dawley rat at 20 mg/kg, iv; assay type: ADME, organism-based; design: dose 20 mg/kg, route intravenous; details: in vivo; summary of the method: as §1
# Cytochrome P450 2C9 = Cytochrome P450 2C9 (Homo sapiens, UniProt P11712); assay: Inhibition of CYP2C9 (unknown origin); assay type: ADME
# Cytochrome P450 2C9, sequence (P11712 whole entry): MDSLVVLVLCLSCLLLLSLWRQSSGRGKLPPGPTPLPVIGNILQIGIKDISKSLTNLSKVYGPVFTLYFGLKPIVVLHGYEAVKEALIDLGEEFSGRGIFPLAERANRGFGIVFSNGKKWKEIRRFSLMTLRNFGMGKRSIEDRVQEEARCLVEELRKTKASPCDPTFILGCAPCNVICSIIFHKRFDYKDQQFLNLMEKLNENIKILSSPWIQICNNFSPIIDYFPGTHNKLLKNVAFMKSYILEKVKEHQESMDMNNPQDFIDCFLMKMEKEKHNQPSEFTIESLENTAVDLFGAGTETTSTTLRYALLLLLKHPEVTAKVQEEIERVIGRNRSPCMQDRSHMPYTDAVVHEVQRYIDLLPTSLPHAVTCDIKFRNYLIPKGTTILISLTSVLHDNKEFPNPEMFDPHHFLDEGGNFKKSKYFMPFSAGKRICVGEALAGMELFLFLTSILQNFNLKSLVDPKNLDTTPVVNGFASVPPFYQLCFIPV
# [13] = Half life in Sprague-Dawley rat at 20 mg/kg, iv; assay type: ADME, organism-based; design: dose 20 mg/kg, route intravenous; details: in vivo; summary of the method: as §1
# Rattus norvegicus [14] = assay: AUC (0 to infinity) in Sprague-Dawley rat at 50 mg/kg, po; assay type: ADME, organism-based, Plasma; design: time infinity, dose 50 mg/kg, route oral; details: in vivo; summary of the method: as §1
# [15] = Half life in Sprague-Dawley rat at 50 mg/kg, po; assay type: ADME, organism-based; design: dose 50 mg/kg, route oral; details: in vivo; summary of the method: as §1
# Rattus norvegicus [16] = assay: Oral bioavailability in Sprague-Dawley rat at 50 mg/kg; assay type: ADME, organism-based; details: in vivo; summary of the method: as §1
# [17] = Tmax in Sprague-Dawley rat at 50 mg/kg, po; assay type: ADME, organism-based; design: dose 50 mg/kg, route oral; details: in vivo; summary of the method: as §1
# [18] = Mean residence time in Sprague-Dawley rat at 10 mg/kg, iv; assay type: ADME, organism-based; design: dose 10 mg/kg, route intravenous; details: in vivo; summary of the method: as §1
# Mus musculus [19] = assay: Reduction in total cholesterol content in C57BKS db/db mouse at 15 mg/kg/day, po; assay type: functional, organism-based
# [20] = Mean residence time in Sprague-Dawley rat at 20 mg/kg, po; assay type: ADME, organism-based; design: dose 20 mg/kg, route oral; details: in vivo; summary of the method: as §1
# [21] = Cmax in Sprague-Dawley rat at 10 mg/kg, iv; assay type: ADME, organism-based; design: dose 10 mg/kg, route intravenous; details: in vivo; summary of the method: as §1
# [22] = AUC (0 to t) in Sprague-Dawley rat at 10 mg/kg, iv; assay type: ADME, organism-based; design: dose 10 mg/kg, route intravenous; details: plasma; summary of the method: as §1
# [23] = Tmax in Sprague-Dawley rat at 10 mg/kg, iv; assay type: ADME, organism-based; design: dose 10 mg/kg, route intravenous; details: in vivo; summary of the method: as §1
# Rattus norvegicus [24] = assay: Oral bioavailability in Sprague-Dawley rat at 20 mg/kg; assay type: ADME, organism-based; details: in vivo; summary of the method: as §1
# [25] = Half life in Sprague-Dawley rat at 20 mg/kg, po; assay type: ADME, organism-based; design: dose 20 mg/kg, route oral; details: in vivo; summary of the method: as §1
# Mus musculus [26] = assay: Reduction in free fatty acid in C57BKS db/db mouse at 15 mg/kg/day, po (reference value: 1.46 +/- 0.10 mM); assay type: functional
# Rattus norvegicus [27] = assay: AUC (0 to infinity) in Sprague-Dawley rat at 20 mg/kg, po; assay type: ADME, organism-based, Plasma; design: time infinity, dose 20 mg/kg, route oral; details: in vivo; summary of the method: as §1
# [28] = AUC (0 to t) in Sprague-Dawley rat at 20 mg/kg, po; assay type: ADME, organism-based; design: dose 20 mg/kg, route oral; details: plasma; summary of the method: as §1
# [29] = Half life in Sprague-Dawley rat at 10 mg/kg, iv; assay type: ADME, organism-based; design: dose 10 mg/kg, route intravenous; details: in vivo; summary of the method: as §1
# [30] = Cmax in Sprague-Dawley rat at 20 mg/kg, po; assay type: ADME, organism-based; design: dose 20 mg/kg, route oral; details: in vivo; summary of the method: as §1
# [31] = Apparent clearance in Sprague-Dawley rat at 10 mg/kg, iv; assay type: ADME, organism-based; design: dose 10 mg/kg, route intravenous; details: in vivo, read-out: CL(app) (converted); summary of the method: as §1
# Mus musculus [32] = assay: Reduction in random blood glucose level in C57BKS db/db mouse at 15 mg/kg/day, po (Rvb =23.3 +/- 1.0 mM); assay type: functional
# Mus musculus [33] = assay: Reduction in fasting blood glucose level in C57BKS db/db mouse at 15 mg/kg/day, po (Rvb =23.0 +/- 1.0 mM); assay type: functional
# Rattus norvegicus [34] = assay: AUC (0 to infinity) in Sprague-Dawley rat at 10 mg/kg, iv; assay type: ADME, organism-based, Plasma; design: time infinity, dose 10 mg/kg, route intravenous; details: in vivo; summary of the method: as §1
# [35] = Tmax in Sprague-Dawley rat at 20 mg/kg, po; assay type: ADME, organism-based; design: dose 20 mg/kg, route oral; details: in vivo; summary of the method: as §1
# Mus musculus [36] = assay: Reduction in plasma triglyceride content in C57BKS db/db mouse at 15 mg/kg/day, po (reference value: 1.01 +/- 0.09 mM); assay type: functional
# Dipeptidyl peptidase 2 = Dipeptidyl peptidase 2 (Homo sapiens, UniProt Q9UHL4); assay: Inhibition of DPP7 (unknown origin) expressed in baculovirus expression system using Nle-Pro-AMC as substrate by continuous fluorometric assay
# Prolyl endopeptidase FAP = molecular target: T2, Prolyl endopeptidase FAP (Homo sapiens, UniProt Q12884); assay: Inhibition of FAP (unknown origin) expressed in baculovirus expression system using Nle-Pro-AMC as substrate by continuous fluorometric assay
# T2 sequence (Q12884 whole entry): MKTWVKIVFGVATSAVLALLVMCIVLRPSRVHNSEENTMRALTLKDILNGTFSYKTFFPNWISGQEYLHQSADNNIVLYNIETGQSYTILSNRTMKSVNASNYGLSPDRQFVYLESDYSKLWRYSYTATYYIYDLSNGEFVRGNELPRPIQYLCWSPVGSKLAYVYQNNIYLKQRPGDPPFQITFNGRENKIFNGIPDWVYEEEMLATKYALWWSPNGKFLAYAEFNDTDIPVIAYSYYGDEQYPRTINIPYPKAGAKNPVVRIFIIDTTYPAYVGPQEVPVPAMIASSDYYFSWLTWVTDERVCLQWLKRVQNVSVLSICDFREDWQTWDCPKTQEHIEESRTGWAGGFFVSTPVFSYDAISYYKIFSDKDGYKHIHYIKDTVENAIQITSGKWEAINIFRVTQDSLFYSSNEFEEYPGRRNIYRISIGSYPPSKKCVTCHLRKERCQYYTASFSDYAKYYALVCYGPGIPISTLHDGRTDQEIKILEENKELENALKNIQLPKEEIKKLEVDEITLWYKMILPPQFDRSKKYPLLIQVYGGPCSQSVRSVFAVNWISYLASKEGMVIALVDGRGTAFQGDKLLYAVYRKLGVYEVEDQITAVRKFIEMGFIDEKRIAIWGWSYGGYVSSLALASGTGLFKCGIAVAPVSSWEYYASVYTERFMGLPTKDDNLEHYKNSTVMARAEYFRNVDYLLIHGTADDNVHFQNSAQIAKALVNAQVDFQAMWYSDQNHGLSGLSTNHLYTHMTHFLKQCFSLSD
smiles,measurement,setting,value
N#C[C@@H]1C[C@H](F)CN1C(=O)C[C@H](N)Cc1cc(F)c(F)cc1F,Activity,Mus musculus [1],Dose-dependent effect
same,MRT,[2],2.93 h
same,CL(app),Rattus norvegicus [3],57 mL/min/kg
same,Cmax,[4],2690 ng/mL
same,MRT,[5],3.03 h
same,IC50,Cytochrome P450 3A4,56.5 µM
same,AUC,Rattus norvegicus [6],5870 ng/mL.hr
same,IC50,[7],97.7 µM
same,AUC(0-t),[8],5840 ng·h/mL
same,Cmax,[9],2710 ng/mL
same,IC50,[10],> 40 µM
same,AUC(0-t),[11],8840 ng·h/mL
same,Tmax,[12],0.3 h
same,IC50,Cytochrome P450 2C9,Not Active
same,half-life,[13],2.33 h
same,AUC,Rattus norvegicus [14],8935 ng·h/mL
same,half-life,[15],2.03 h
same,F,Rattus norvegicus [16],53.2%
same,Tmax,[17],0.3 h
N#C[C@@H]1C[C@@H]2CCC[C@@H]2N1C(=O)C[C@H](N)Cc1cc(F)c(F)cc1F,MRT,[18],2.71 h
same,Activity,Mus musculus [19],inactive
same,MRT,[20],2.81 h
same,Cmax,[21],1120 ng/mL
same,AUC(0-t),[22],4470 ng·h/mL
same,Tmax,[23],0.5 h
same,F,Rattus norvegicus [24],22.8%
same,half-life,[25],2.74 h
same,Activity,Mus musculus [1],Dose-dependent effect
same,Activity,Mus musculus [26],1.43 mEq/L
same,AUC,Rattus norvegicus [27],2360 ng/mL.hr
same,IC50,Cytochrome P450 3A4,2.25 µM
same,AUC(0-t),[28],2040 ng·h/mL
same,IC50,[7],55.3 µM
same,half-life,[29],2.39 h
same,IC50,[10],> 40 µM
same,Cmax,[30],509 ng/mL
same,clearance,[31],33.5 mL/min/kg
same,Activity,Mus musculus [32],21.3 mM
same,IC50,Cytochrome P450 2C9,Not Active
same,Activity,Mus musculus [33],19.7 mM
same,AUC,Rattus norvegicus [34],4974 ng·h/mL
same,Tmax,[35],0.5 h
same,Activity,Mus musculus [36],0.85 mM
N#C[C@@H]1C[C@H](F)CN1C(=O)C[C@H](N)Cc1ccccc1,IC50,Dipeptidyl peptidase 2,Not Active
N#C[C@@H]1C[C@@H]2CCC[C@@H]2N1C(=O)C[C@H](N)Cc1cccc(F)c1,IC50,Prolyl endopeptidase FAP,Not Active
same,IC50,Dipeptidyl peptidase 2,Not Active
Cc1ccccc1C[C@@H](N)CC(=O)N1C[C@@H](F)C[C@H]1C#N,IC50,Dipeptidyl peptidase 2,Not Active
N#C[C@@H]1C[C@H](F)CN1C(=O)C[C@H](N)Cc1ccccc1Cl,IC50,Dipeptidyl peptidase 2; read-out: IC50,130 µM
N#C[C@@H]1C[C@@H]2CCC[C@@H]2N1C(=O)C[C@H](N)Cc1ccccc1Cl,IC50,Dipeptidyl peptidase 2,Not Active
